Assay outcomes: PubChem, Sanford-Burnham Center for Chemical Genomics
LMPTP inh – LMPTP (human) inhibition. P24666. recombinant LMPTP-A, OMFP fluorogenic substrate, fluorescence intensity. inhibition, % at 20 µM. hit rate 0.22% among 360,000;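 active = compounds that cut the enzyme signal by at least half of the control window in the single-dose screen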;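 also: plate controls were DMSO wells with enzyme plus substrate for no effect and substrate without enzyme for full effect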
Target sequence (P24666 whole entry, looked up): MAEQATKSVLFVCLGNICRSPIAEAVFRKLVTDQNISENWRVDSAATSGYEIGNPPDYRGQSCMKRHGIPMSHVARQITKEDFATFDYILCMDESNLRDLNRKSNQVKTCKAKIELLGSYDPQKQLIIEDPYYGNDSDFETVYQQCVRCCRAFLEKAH
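Test system: LMPTP-A phosphatase enzyme; input: 0.625 nM LMPTP-A final; reagent: OMFP substrate, 400 µM final; compound dosing: 20 µM single dose, 3% DMSO; incubation: 50 min dark incubation at room temperature; measured by: endpoint fluorescence intensity from OMFP dephosphorylation; measure: % inhibition relative to no-enzyme and uninhibited control wells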
STEP block – STEP (human) phosphatase inhibition | P54829 | recombinant STEP, OMFP fluorogenic substrate, fluorescence | inhibition, % at 20 µM | hit rate 0.25% among 360,000 | AID 588621;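 active = inhibition at 20 µM, scaled per plate between control wells, above about 37%, limit read from the data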;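 also: 0% = DMSO with enzyme and substrate and 100% = substrate only without enzyme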
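Assay system: isolated STEP enzyme. Buffer or medium: pH 6.0 Bis-Tris with DTT and Tween 20. Also added: fluorogenic phosphatase substrate OMFP at 25 µM final. Dosing: 20 µM, 1% DMSO. Timing: 20 min reaction, room temperature, in the dark. Measured by: fluorescence intensity, excitation 480 nm, emission 540 nm. Evaluation: normalized % inhibition.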
FAS TE block – blocks the thioesterase domain of human fatty acid synthase | recombinant FAS-TE, OMFH fluorogenic substrate, fluorescence endpoint | inhibition, % at 15 µM | hit rate 0.67% among 360,000;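 active = compounds whose normalised, plate-corrected inhibition of enzyme fluorescence in the single-dose primary screen is 50% or more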;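 also: 0% = DMSO with enzyme and 100% = substrate without enzyme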
SUMO1-SIM PPI – SUMO1-SIM interaction modulation; SUMO1 binding to a labelled peptide, TR-FRET, 1 h; hit rate 0.33% among 360,000; inhibition, % at 20 µM; in the data active = inhibition above about 37%
Target sequence (P63165 whole entry, looked up): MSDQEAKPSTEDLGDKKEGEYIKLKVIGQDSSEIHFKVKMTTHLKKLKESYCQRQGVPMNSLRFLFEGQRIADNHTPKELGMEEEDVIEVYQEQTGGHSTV
Scp1 inh – Scp-1 (human) phosphatase inhibition | Q9GZU7 | Recombinant Scp1, phosphopeptide, malachite green phosphate absorbance | inhibition, % at 20 µM | hit rate 0.88% among 340,000 | AID 493091;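 active = inhibition above about 50% at 20 µM, limit read from the data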;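 also: plate controls were DMSO wells with enzyme for no effect and wells lacking enzyme for full effect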
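Times: enzyme reaction 45 min at room temperature, colour 5 min, stabilisation 30 min. Material: SCP-1 catalytic fragment, aa 76-261. Medium: Acidic Tris acetate buffer with magnesium and detergent. Signal: colorimetric free-phosphate detection, absorbance 630 nm. Read-out basis: % inhibition of SCP-1 phosphate liberation. Reagent: Phosphorylated 17-residue peptide substrate.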
* hit, by the source's call; . = not tested or not shown. A selection: hits, their analogues and other compounds. The true share with any hit is near 1.9%.

SMILES	LMPTP inh	STEP block	FAS TE block	SUMO1-SIM PPI	Scp1 inh
CSc1ccccc1CNc1nc(NCC2CC2)nc2ccsc12	35	2	10	1	.
COc1ccccc1-c1noc2c1C(=O)N(Cc1cn(-c3ccccc3OC)nn1)CC2	-2	.	-12	7	.
CC1=NN(c2nc(N)nc(/C(C#N)=C/c3ccc([N+](=O)[O-])o3)n2)C(C)(C)C1	3	7	8	-13	64*
CCN(C[C@H]1N[C@@](CC)(C(=O)OC)[C@H]2C(=O)N(C)C(=O)[C@@H]12)S(=O)(=O)c1ccc(F)cc1	-2	-2	-9	3	-14
CC(C)CN1C(=O)CSCC1(C)C(=O)NC(C)C (configuration not stated)	-1	.	.	6	.
COc1cc(OC)cc(-c2c(Sc3ccccc3)c3cc(-c4ccc(SC)cc4)ccc3n2C)c1	0	.	30	-42	.
Cn1c(=O)n(C)c2cc(N3CCOCC3)c(NC(=O)c3ccc(F)cc3)cc21	-1	-2	-2	49*	-2
CC(C)C[C@@H](COCc1cccc(Cl)c1)N1CCN(C(=O)c2ccc(C(F)(F)F)cc2)CCC1=O	3	.	26	1	.
O=C(COc1ccc2c(-c3ccccc3)cc(=O)oc2c1)N1C[C@H]2C[C@@H](C1)c1cccc(=O)n1C2	0	0	1	-24	.
Oc1ccc(NCc2ccccc2OCc2ccccc2)cc1	24	3	8	57*	-10
C#Cc1ccc(NC(=O)C2(C)CCN2C(=O)Cc2ccc(C(C)C)cc2)cc1 (configuration not stated)	4	-1	28	8	.
O=C(Nc1nc(-c2ccccc2)cs1)c1ccc(N2CCOCC2)c([N+](=O)[O-])c1	0	1	36	-10	-4
C#CCN(C[C@@H]1[C@@H](OC(=O)NCc2ccccc2)[C@@H](OC(=O)NCc2ccccc2)CN(C(=O)OC(C)C)N1C(=O)OC(C)C)S(=O)(=O)c1ccc(C)cc1	3	2	14	5	.
O=C(NCCc1ccccn1)c1c(-c2ccsc2)sc2ccccc12	-1	0	0	-9	100*
Cc1ccc2nc(-c3cc(-c4ccccc4)no3)cn2c1	6	2	3	62*	0
O=C(O)c1cccc(-n2cccc2/C=C2/NC(=O)N(c3ccc(Cl)cc3)C2=O)c1	81*	94*	6	106*	81*
COc1ccc(NC(=O)c2c[nH]c(=O)n(-c3ccc(C)c(C)c3)c2=O)c(OC)c1	-4	-7	-11	43*	-10
CCN(CC)S(=O)(=O)c1ccc2oc(C(=O)NC(C)C)c(C)c2c1	0	-1	2	2	-3
COc1cc([N+](=O)[O-])ccc1-c1ccc(/C=C2\C(=O)ON=C2c2ccccc2)o1	3	4	-19	64*	3
Cc1ccc(NS(=O)(=O)c2c(F)cc(F)c(Cl)c2F)cc1S(=O)(=O)N1CCOCC1	-3	0	2	7	3
CCN(CC)CCNC(=O)C1(c2ccccc2)CCCCC1	14	-2	-6	47*	-7
COC(=O)N/N=C/c1cc(N=Nc2ccccc2Cl)ccc1O	6	9	6	11	35
Cc1ccc2nc(CSc3nc(C)cc(C)c3C#N)[nH]c2c1	1	0	78*	0	-8
CSc1nc(N(CCO)CCO)c2sc3nc(-c4ccco4)c4c(c3c2n1)CCC4	68*	56*	9	74*	81*
COC(=O)CSc1nc(SC)nc2c1sc1nc(-c3ccco3)c3c(c12)CC(C)(C)OC3	2	-1	-7	3	3
CCN1C(=O)[C@H]2[C@@H](c3ccc(-c4ccc(Cl)c(Cl)c4)cc3)N[C@@](CC(C)C)(C(=O)OC)[C@H]2C1=O	4	-1	42	6	2
CN(C)c1ccc(/C=C/c2ccc3ccccc3[n+]2C)cc1	46	13	-24	-38	66*
CC(C)c1cn(CC[C@@H]2CC[C@@H](NC(=O)C3CCCCC3)[C@@H](CO)O2)nn1	0	.	.	0	.
O=C1CS(=O)(=O)N(Cc2cccc(F)c2)c2ccc(Br)cc21	3	-1	6	-6	-8
CC(C)[C@@H]1CC[C@@H](C)C[C@H]1O	-2	-1	-6	6	.
